# H69AR growth 86K – growth inhibitors of human H69AR lung tumor cells. H69AR lung tumor viability, ATP luminescence, 72 h; active compounds read low. viability, % at 10 µM. 6% of 85,000 active;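 active means viability at or below 40%; inactive means viability above 40%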;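 further: multidrug resistant small cell line overexpressing MRP-1 efflux transporter; 100% = mean luminescence of untreated control wells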
# Lung fibro prol – blocks proliferation of human lung fibroblasts | LL 47 human lung fibroblast viability, ATP luminescence; active compounds read low | viability, % at 10 µM | 1.1% of 85,000 active;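 active means viability at or below 50% in the single dose screen; inactive means viability above 50%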;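 further: compound exposure lasted 72 h before the ATP readout; 100% = median luminescence of untreated cell-only wells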
#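 Material: Human LL 47 lung fibroblast cells | Input: 1,150 cells/well | Buffer or medium: IMEM plus 15% FBS | Compound dosing: 0.1% DMSO in all compound wells | Times: Overnight cell rest, 72 h compound treatment at 37 °C | Signal: CellTiter-Glo luminescence measuring cellular ATP | Measure: % viability versus median cells-only luminescence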
# HUVEC inhibit – human endothelial cell proliferation inhibition; HUVEC proliferation, CellTiter-Glo luminescence, 72 h; active compounds read low; viability, % at 10 µM (by protocol); 1.1% of 86,000 active;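 active means viability at or below 30%; inactive means viability above 30%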;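 further: 100% = median luminescence of DMSO-only cell control wells on each plate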
# cytoskel mod – modifiers of cytoskeleton assembly | 0.18% of 91,000 active | inhibition, % at 2 µM | HUVEC TNFa F-actin phalloidin imaging, high content;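 active means inhibition above the batch mean plus 3 SD and confirmed as a hit by visual image inspection, cut at about 30% in these data, passing the limit was not always enough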
# Jurkat viability – reduces viability or proliferation of Jurkat cells; inhibition, % at 4 µM; 1.2% of 56,000 active; Jurkat E6.1 viability, ATP luminescence, 48 h; AID 463;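 active means inhibition above the mean inhibition of all tested compounds plus 3 SD, cut at about 28% in these data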
# Pyk2 oligo antag – antagonists of human Pyk2 oligomerization; Q293 cells, Pyk2 FERM NanoBiT luminescence; active compounds read low; z-score (the deposit names both 25 µM and 10 µM); 0.83% of 99,000 active; AID 1347419;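 active means Z-score of -3 or lower, scaled per plate to the spread of control and sample wells; inactive means z-score above -3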;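 further: negative z-score means lost luminescence so less FERM oligomerization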
# * hit, by the source's call; nt = no result shown. Hits are enriched below; roughly 6% of the tested compounds scored in any of these assays.
SMILES,H69AR growth 86K,Lung fibro prol,HUVEC inhibit,cytoskel mod,Jurkat viability,Pyk2 oligo antag
CC(=O)c1nnn(-c2nc(N)nc(N(c3ccccc3)c3ccccc3)n2)c1C,48,79,86,60,10,-0.88
COC(=O)c1sccc1NC(=O)CSc1ccccc1NS(=O)(=O)c1ccc(Cl)cc1,nt,nt,nt,-26,nt,-1.8
CC1=C(C(=O)OCc2ccc3c(c2)OCO3)C(c2ccc(F)cc2)NC(=O)N1 (centres undefined),nt,nt,nt,-152,84*,-2.1
Cc1ccc(C(=O)CSc2nnc(-c3c[nH]c4ccccc34)o2)cc1,nt,nt,nt,26,nt,-0.88
COC(=O)c1ccccc1NC(=O)c1ccccc1N(C)S(C)(=O)=O,87,98,91,-17,-3,0.22
O=C1C(C2=C(O)c3ccccc3C2=O)=Nc2ccccc21,nt,nt,nt,nt,-5,-0.19
CCOc1cc(C(=O)Nc2cccc3ncccc23)cc(OCC)c1OCC,94,104,99,53*,nt,-1.1
CCOCCCNC(=O)c1cc2c(=O)n3cccc(C)c3nc2n1C,34*,55,51,nt,7,nt
CCN(CC)c1ccc2cc(-c3nnc(-c4ccccc4)o3)c(=O)oc2c1,22*,72,57,23,nt,-1.9
COc1ccc2[nH]cc(C(=O)CN3CCN(C(=O)c4ccco4)CC3)c2c1,79,107,29*,7,-5,-0.13
COC(=O)Oc1nsnc1N1CCOCC1,2.7*,93,94,-22,4,-0.4
Cc1cccc(Sc2c(C=O)c3ccccc3n2C)c1,nt,nt,nt,-13,nt,-2.1
CN(CC(CC(=O)Nc1nncs1)c1ccccc1)S(=O)(=O)c1ccc(Br)cc1 (centres undefined),82,104,93,-3,nt,nt
COc1cc(C2CC(=O)c3c([nH]c(C(=O)OCCOC(C)C)c3C)C2)cc(OC)c1OC (centres undefined),nt,nt,nt,9,43*,nt
CCOc1cc(S(=O)(=O)NCCc2cccc(C)c2)c(OCC)cc1-n1cnnn1,45,89,84,-15,2,0.82
COc1ccc(/C=C/C(=O)NC(=S)NNC(=O)Cc2cccs2)cc1,nt,nt,nt,9,nt,-0.62
CC(=O)Nc1ccccc1O,89,98,95,nt,nt,nt
Cc1cc(C(=O)CSc2nnc(NCc3ccccc3)s2)c(C)n1C,32*,63,66,32,34*,-0.56
CCc1nc(SCC(=O)Nc2cc(C)on2)c2c(C)c(C)sc2n1,90,87,88,16,-3,-0.12
CC(C)c1ccc(-c2c(C#N)c(N)nc(SCC(=O)N3CCCCC3)c2C#N)cc1,63,72,28*,-15,nt,-0.03
c1ccc(-c2nc(N3CCOCC3)c3ccccc3n2)nc1,26*,86,89,-9,0,1.9
CCOC(=O)C1=C(c2ccccc2)N2CCN=C2S1,79,103,101,-6,12,nt
C=CCn1c(N)c(C(=O)NCCC2=CCCCC2)sc1=S,92,106,77,-3,nt,-0.53
CCOC(=O)Cc1csc(NC(=O)COc2ccc(OC)cc2)n1,86,103,94,10,0,nt
CC1=NOC(=O)/C1=C\c1ccc(-c2cccc(Cl)c2)o1,1.1*,8.0*,42,-14,nt,-0.6
SMILES,H69AR growth 86K,Lung fibro prol,HUVEC inhibit,cytoskel mod,Jurkat viability,Pyk2 oligo antag
O=C(Nc1ccc(N2CCOCC2)cc1)c1ccc2nc(-c3ccco3)c(-c3ccco3)nc2c1,29*,83,52,-20,-2,-2.5
CCOc1ccc(C2NC(=O)C(C#N)=C(S)N2c2ccc(OC)cc2)cc1OC (centres undefined),96,97,106,-24,nt,-0.16
Cc1ccc(C)c(-c2nc3cc(N)ccc3o2)c1,nt,nt,nt,nt,nt,-0.62
Cc1noc(C)c1CSc1nc2ccccc2c(=O)n1-c1ccc(F)cc1F,23*,61,51,6,92*,-1.4
CCN(CCNC(=O)Nc1ccc(Cl)cc1)c1ccccc1,7.2*,96,102,-21,7,-0.07
Cc1ccc2nc(NC(=O)CN(C)S(=O)(=O)c3ccc(Br)s3)sc2c1,21*,97,57,4,nt,-0.65
C=CCSC(=C(C#N)C#N)c1cc2c([nH]1)CCCC2,1.3*,7.4*,17*,19,nt,0.34
COc1cccc(Oc2cnc(N)nc2-c2ccc(OC)cc2O)c1,17*,59,78,-12,91*,-3.9*
Cc1cccc(C)c1Nc1nnc(SCC(=O)c2ccc3c(c2)NC(=O)CO3)s1,nt,nt,nt,nt,nt,0.5
CCOC(=O)c1nn(-c2ccc(Br)cc2)cc1C(=O)c1cccc2ccccc12,nt,nt,nt,22,nt,-1.1
COc1ccc2[nH]c(=O)c(CN(Cc3cccs3)S(=O)(=O)c3cccc4nsnc34)cc2c1,3.0*,83,74,-5,-3,-2.7
O=C(NCc1cccc(C(F)(F)F)c1)C1CC(c2c(Cl)cccc2Cl)=NO1 (centres undefined),nt,nt,nt,-21,nt,nt
CS/C(=N\S(=O)(=O)c1ccc(N)cc1)NS(=O)(=O)c1cccs1,98,100,101,-12,nt,0.56
O=C(COc1cccc(Cl)c1)Nc1nc(-c2ccc(S(=O)(=O)N3CCOCC3)cc2)cs1,73,98,88,-23,nt,-1.1
O=C(NCc1cccnc1)NC1(C(F)(F)F)Oc2ccc(Cl)cc2O1 (centres undefined),31*,70,51,-3,45*,nt
N=c1cc(C2(O)CCCCC2)n2c(nc3ccccc32)s1,6.8*,96,65,3,nt,0.07
O=C(Nc1nc2cc3c(cc2s1)OCO3)C1=COCCO1,26*,80,50,nt,32,nt
COc1ccc(-c2nnc(SCC(=O)N3CCCc4ccccc43)o2)cc1OC,37*,98,85,34*,5,0.71
CCOC(=O)c1c(CN2CCN(C)CC2)n(C)c2cc(Br)c(OC)cc12,7.3*,71,33,nt,nt,-0.38
CCn1c(SCC(=O)Nc2ccccc2C)nnc1-c1ccccc1O,86,91,109,nt,2,0.79
CCC(=O)NCCc1nc2cc(NC(=O)c3ccc(OC)cc3)ccc2n1C,83,93,97,-19,nt,0.2
CN(C)c1ccc(/C=[N+](\[O-])C(C)(C)/C=N/O)cc1,30*,nt,97,6,-5,1.4
CCOc1ccccc1-n1c(CN2CCN(C(=O)c3ccco3)CC2)nc2ccccc2c1=O,63,15*,52,-10,-1,-0.12
CCOC(=O)c1nnc(-c2ccc(C)cc2)nc1Oc1ccccc1Cl,nt,nt,nt,10,nt,0.38
CCCc1nn(C)c2c1C(c1cccnc1)C(C#N)=C(N)O2 (centres undefined),90,99,107,2,nt,-0.03
CCOC(=O)C1=C(C)NC(=O)NC1c1ccco1 (centres undefined),97,104,107,nt,nt,1.6
